ChEMBL document CHEMBL1914311, “Sugar-based peptidomimetics inhibit amyloid β-peptide aggregation” (Eur J Med Chem, 2011)
Activity calls are given as the source filed them. The rule behind the calls is not given here. Numbered stars: 1 amine (or outer) side, 2 acyl side, 3 side chain; on linkers, the order of the positions; unused ones are H or OH. Square brackets hold non-standard residues; d marks the D form. Peptide text beside a SMILES is read from it. * marks the point of attachment. X1 = O=C(CCOC[C@H]1O[C@@H](OCCCN[*:1])[C@H](O)[C@@H](O)[C@@H]1O)[*:2]; X2 = O=C(CCOC[C@H]1O[C@@H](OCCN[*:1])[C@H](O)[C@@H](O)[C@@H]1O)[*:2]; X3 = O=C(CCOC[C@H]1O[C@H](OCCCN[*:1])[C@H](O)[C@@H](O)[C@@H]1O)[*:2]; X4 = O=C(CCOC[C@H]1O[C@H](OCCN[*:1])[C@H](O)[C@@H](O)[C@@H]1O)[*:2]; Boc = CC(C)(C)OC(=O)*

Key:
[1] = Binding affinity to amyloid beta (1 to 40) at 1:20 protein to compound ratio after 2 weeks by STD-NMR spectroscopy
Outline: (§1)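 STD-NMR used diluted Aβ1-40 (30 μM) at a 1:20 peptide:compound ratio, followed over time. Buffer was 50 mM sodium phosphate, 150 mM NaCl, pH 7.0, 10% D2O. A cascade of Gaussian selective pulses (50 ms, B1 0.16 kHz, 2 s total) was applied alternately at -1 and +30 ppm.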

[2] = target: T1, Islet amyloid polypeptide (Homo sapiens) (UniProt P10997); assay: Inhibition of IAPP fibril formation at 1:10 protein to compound ratio after 3 hrs by transmission electron microscopy analysis
T1 sequence (whole entry): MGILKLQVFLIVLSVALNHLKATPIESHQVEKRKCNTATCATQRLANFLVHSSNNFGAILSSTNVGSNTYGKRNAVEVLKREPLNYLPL
Outline: (§2)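 IAPP and compound (1:10) were incubated under the ThT assay conditions: 10 mM Tris·HCl, 100 mM NaCl, pH 7.4. Aliquots were taken at 3 h and 24 h, adsorbed onto carbon-coated copper grids for 2 min, negatively stained, and imaged by transmission electron microscopy.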

[3] = Solubility of compound in water; assay type: physicochemical; details: buffer
[4] = Inhibition of amyloid beta (1 to 40) fibril formation assessed as lag time for aggregate formation at 1:0.1 protein to compound ratio by thioflavin T fluorescence assay relative to untreated control
Outline: (§3)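 HFIP-pretreated synthetic Aβ1-40 (DMSO stock) was used at 20 μM with compound at 1:1 or 1:0.1 peptide:compound ratios. The mixture contained 10 μM ThT in 10 mM Tris/HCl, 100 mM NaCl, pH 7.4, with 2.5% DMSO final. Fluorescence (ex 440, em 485 nm) was followed over time on aliquots, 2–6 runs on different days. Lag extension was taken as t(+compound)/t(alone), and plateau reduction as a percent decrease versus peptide alone.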

[5] = Inhibition of amyloid beta (1 to 40) fibril formation at 1:1 protein to compound ratio by thioflavin T fluorescence assay relative to untreated control; details: concentration not given here; outline: as §3
[6] = target: T1, Islet amyloid polypeptide (Homo sapiens); assay: Inhibition of IAPP fibril formation assessed as fold increase in lag time for aggregate formation at 1:10 protein to compound ratio by thioflavin T fluorescence assay relative to untreated control
Outline: (§4)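 IAPP was made synthetic with an amidated C-terminus, pretreated with HFIP, and taken up in DMSO. It was used at 5 μM with 10 μM ThT in 10 mM Tris/HCl, 100 mM NaCl, pH 7.4, with 2.5% DMSO final. Compound was added at a 1:10 peptide:compound ratio. Fluorescence was read over time (ex 440, em 485 nm), 2–6 runs on different days. Lag extension was calculated as t(+compound)/t(alone). Plateau reduction was (F − F+compound)/F × 100%.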

[7] = Inhibition of amyloid beta (1 to 40) fibril formation assessed as appearance of spherical aggregates at 1:1 protein to compound ratio after 2 weeks by transmission electron microscopy analysis
Outline: (§5)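 Aβ1-40 and compound were incubated at a 1:1 ratio in 10 mM Tris·HCl, 100 mM NaCl, pH 7.4, under the ThT assay conditions. Aliquots were taken after 1 day, 2 days and 2 weeks. They were adsorbed onto carbon-coated grids for 2 min, negatively stained, and imaged by TEM.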

[8] = Inhibition of amyloid beta (1 to 40) fibril formation assessed as appearance of spherical aggregates at 1:01 protein to compound ratio after 2 weeks by transmission electron microscopy analysis
[9] = Binding affinity to amyloid beta (1 to 40) assessed as negative chemical shift by NMR spectroscopy analysis
Outline: (§6)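 Synthetic C-terminally amidated Aβ1-40 was studied by NMR in 50 mM sodium phosphate, 150 mM NaCl, pH 7.0, with 10% D2O. 2D NOESY spectra were recorded with a 0.2 s mixing time.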

[10] = Binding affinity to amyloid beta (1 to 40) at 1:20 protein to compound ratio up to 1 hr by STD-NMR spectroscopy; outline: as §1
[11] = Inhibition of amyloid beta (1 to 40) fibril formation assessed as appearance of spherical aggregates at 1:01 protein to compound ratio after 1 to 2 days by transmission electron microscopy analysis
[12] = Binding affinity to amyloid beta (1 to 40) at 1 mM by STD-NMR spectroscopy
Outline: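 1D saturation transfer difference NMR was run in 50 mM sodium phosphate, 150 mM NaCl, pH 7.0, 10% D2O. Compound was at 1 mM and Aβ1-40 at 0.25 mM. Saturation used a cascade of Gaussian selective pulses (50 ms each, B1 0.16 kHz) lasting 2 s in total, applied alternately at -1 and +30 ppm. Compound-alone spectra served as control.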

[13] = target: T1, Islet amyloid polypeptide (Homo sapiens); assay: Inhibition of IAPP fibril formation at 1:10 protein to compound ratio after 24 hrs by transmission electron microscopy analysis; outline: as §2
[14] = Inhibition of amyloid beta (1 to 40) fibril formation assessed as appearance of spherical aggregates at 1:1 protein to compound ratio after 1 to 2 days by transmission electron microscopy analysis; outline: as §5
[15] = Binding affinity to amyloid beta (1 to 40) assessed as negative chemical shift at 1 mM by 2D NOESY spectroscopy analysis; outline: as §6
[16] = Inhibition of amyloid beta (1 to 40) fibril formation assessed as lag time for aggregate formation at 1:1 protein to compound ratio by thioflavin T fluorescence assay relative to untreated control; outline: as §3
[17] = target: T1, Islet amyloid polypeptide (Homo sapiens); assay: Inhibition of IAPP fibril formation assessed as inhibition of aggregate formation at 1:10 protein to compound ratio by thioflavin T fluorescence assay relative to untreated control; details: concentration not given here; outline: as §4
[18] = Inhibition of amyloid beta (1 to 40) fibril formation assessed as fold increase in lag time for aggregate formation at 1:1 protein to compound ratio by thioflavin T fluorescence assay relative to untreated control; outline: as §3

Activity [1] | inhibition [2] | solubility [3] | TIME [4] | inhibition [5] | fold change (FC) [6] | inhibition [7] | inhibition [8] | Activity [9] | Activity [10] | inhibition [11] | Activity [12] | inhibition [13] | inhibition [14] | TIME [16] | inhibition [17] | fold change (FC) [18] | Compound | Activity [15]
Active | inactive | soluble | 26 h | 52% | 1 | Active | inactive | inactive | inactive | Active | Active | inactive | Active | 41 h | 5% | 3 | COC(=O)[C@H](CC(C)C)NC(=O)[C@@H](NC(=O)CCOC[C@H]1O[C@@H](OCCCNC(=O)[C@@H](NC(=O)[C@H](C)NC(=O)OC(C)(C)C)C(C)C)[C@H](O)[C@@H](O)[C@@H]1O)C(C)C (Boc-AV[X1]VL-OMe) | Active
 |  | soluble |  | 40% | 1 |  |  |  |  |  |  |  |  |  | 1% | 3.4 | COC(=O)[C@H](CC(C)C)NC(=O)[C@@H](NC(=O)CCOC[C@H]1O[C@@H](OCCNC(=O)[C@@H](NC(=O)[C@H](C)NC(=O)OC(C)(C)C)C(C)C)[C@H](O)[C@@H](O)[C@@H]1O)C(C)C (Boc-AV[X2]VL-OMe) | 
 |  | soluble |  | 60% | 1 |  |  |  |  |  |  |  |  |  | 9% | 3.4 | COC(=O)[C@H](CC(C)C)NC(=O)[C@@H](NC(=O)CCOC[C@H]1O[C@H](OCCCNC(=O)[C@@H](NC(=O)[C@H](C)NC(=O)OC(C)(C)C)C(C)C)[C@H](O)[C@@H](O)[C@@H]1O)C(C)C (Boc-AV[X3]VL-OMe) | 
 |  | soluble |  | 22% |  |  |  |  |  |  |  |  |  |  |  | 3.4 | COC(=O)[C@H](CC(C)C)NC(=O)[C@@H](NC(=O)CCOC[C@H]1O[C@H](OCCNC(=O)[C@@H](NC(=O)[C@H](C)NC(=O)OC(C)(C)C)C(C)C)[C@H](O)[C@@H](O)[C@@H]1O)C(C)C (Boc-AV[X4]VL-OMe) | 
